Shown are actives, neighbours in structure and some others; about 1.5% of the full set was active somewhere.
Rev-erbA mod: modulators of Rev-erb alpha DNA binding, primary screen, biochemical, FITC-DNA, fluorescence polarization, uHTS | activity, % at 10 µM | Nuclear receptor subfamily 1 group D member 1 (Homo sapiens), P20393 | AID 1259318, 2017 | 370,000 compounds, 0.79% hits | Rev-erbα–FITC-DNA binding, 90 min;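 active = activity above about 14%, limit read from the data; passing the limit was not always enough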;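 also: 0% = DMSO wells with 35 nM protein and 100% = DMSO wells with 750 nM protein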
Target sequence (P20393 whole entry, looked up): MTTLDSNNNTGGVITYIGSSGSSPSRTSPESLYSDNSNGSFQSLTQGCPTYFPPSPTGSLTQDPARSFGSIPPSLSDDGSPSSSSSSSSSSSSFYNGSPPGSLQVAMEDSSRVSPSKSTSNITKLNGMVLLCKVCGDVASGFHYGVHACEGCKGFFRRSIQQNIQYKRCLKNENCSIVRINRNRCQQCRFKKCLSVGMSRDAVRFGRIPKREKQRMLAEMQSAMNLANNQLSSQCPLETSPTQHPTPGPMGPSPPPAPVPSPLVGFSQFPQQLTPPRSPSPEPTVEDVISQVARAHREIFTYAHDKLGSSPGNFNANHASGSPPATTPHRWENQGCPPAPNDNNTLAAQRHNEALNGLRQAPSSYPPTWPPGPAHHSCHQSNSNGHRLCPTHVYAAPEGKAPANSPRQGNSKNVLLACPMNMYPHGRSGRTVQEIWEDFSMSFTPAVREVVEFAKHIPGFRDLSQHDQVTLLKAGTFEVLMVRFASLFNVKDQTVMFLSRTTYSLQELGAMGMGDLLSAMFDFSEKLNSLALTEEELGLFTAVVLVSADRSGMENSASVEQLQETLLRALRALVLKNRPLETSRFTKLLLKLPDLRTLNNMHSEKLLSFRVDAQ
NR2E3 ag-1: NR2E3 agonists in two-hybrid cells, primary screen, cell-based, luminescence, CHO-S, Gal4-NCOR/VP16-NR2E3 | Photoreceptor-specific nuclear receptor (Homo sapiens), Q9Y5X4 | luciferase | inhibition of corepressor binding, % at 3.98 µM | 360,000 compounds, 0.35% hits;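 active = inhibition above the mean of all tested compounds plus 3 SD, cut at about 70% in these data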;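 also: 0% = DMSO with NR2E3 transfected cells and 100% = cells lacking NR2E3 construct; higher means lower luciferase signal from less NR2E3 corepressor binding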
PG9 Ab binder: binders of HIV-1 gp120 antibody PG9, primary screen, biochemical, TR-FRET | inhibition, % at 6.7 µM | HIV-1 gp120 / PG9 antibody interaction | 360,000 compounds, 0.43% hits | TR-FRET gp120-PG9 antibody binding; in the data active = inhibition above about 8.5%
NR2E3 ag-2: inhibitors of NR2E3-RetCOR corepressor binding, primary screen, NR2E3 agonist project, biochemical, TR-FRET, GST-NR2E3, biotin-RetCOR | 1536-well | 320,000 compounds, 0.12% hits | Photoreceptor-specific nuclear receptor (Homo sapiens), Q9Y5X4 | inhibition of corepressor binding, % at 4.78 µM;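 active = percent inhibition above the cutoff of mean plus 3 SD of all tested compounds, set per screening campaign, cut at about 20% in these data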;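 also: 0% = DMSO wells and 100% = biotin wells as full block of FRET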
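Format: 1536-well format; test system: GST-NR2E3 and biotin-RetCOR proteins; read-out basis: percent inhibition of TR-FRET ratio; timing: 5 h incubation at 4 °C; detection: time-resolved FRET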
NR2E3 ag conf: NR2E3 agonist confirmation in cells, cell-based, luminescence, CHO-S two-hybrid; shares compounds with NR2E3 ag-1; CHO-S mammalian two-hybrid NR2E3-NCOR, luciferase luminescence; inhibition, % at 3.98 µM; 2,300 compounds, 51% hits; AID 624378, 2012;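 active = average inhibition above a cutoff equal to the mean inhibition of all tested compounds plus one SD, cut at about 70% in these data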;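 also: 0% = DMSO in NR2E3 cells and 100% = DMSO in cells lacking NR2E3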
GAL4-VP16 luc: GAL4-VP16 reporter modulators, confirmation, counter-screen for NR2E3 agonist project, cell-based, luminescence, CHO-S, high throughput; shares compounds with NR2E3 ag-1; CHO-S GAL4-VP16 luciferase reporter; inhibition, % at 3.98 µM; 2,300 compounds, 29% hits;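 active = mean inhibition above a cutoff equal to the average over all tested compounds plus one standard deviation, cut at about 70% in these data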;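 also: luciferase from a UAS reporter driven by GAL4-VP16 transactivation; 0% = DMSO with VP16-transfected cells and 100% = DMSO with cells lacking VP16; higher means less reporter light so more repression of VP16 activity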
* marks the source's active call; other numbers are inactive results; · = no result shown.

SMILES	Rev-erbA mod	NR2E3 ag-1	PG9 Ab binder	NR2E3 ag-2	NR2E3 ag conf	GAL4-VP16 luc
COC(=O)[C@]12C[C@H](CC(=O)NCc3ccc(OC)c(OC)c3)C(=O)N(Cc3ccco3)C1=C[C@H](C(C)C)O[C@@H]2C1CC1	1	·	·	·	·	·
COc1ccccc1CN[C@@H]1CC[C@@]23CCCN2C(=O)CCC[C@H]3C1	-8	·	·	·	·	·
COc1ccc(-c2noc(CCCCC(=O)N3CCN(c4cc(C)ccc4C)CC3)n2)cc1	-4	99*	-1	·	97*	84*
Cc1ccc(Cn2cc(COC(=O)N3CCCC3)nn2)cc1	-5	·	·	·	·	·
c1ccc(-c2nc3ccccn3c2NC2CCCC2)nc1	0	60	-2	-2	9	-19
CC(=O)/C(N=Nc1ccc2c(c1)OCO2)=C(\C)O	8	-45	1	2	·	·
NC1=C(Cl)C(=O)c2ccc(S(N)(=O)=O)cc2C1=O	-14	72*	-17	·	10	19
Cc1cc(C)c(C#N)c(SCC(=O)N2CCCCC2)n1	-1	-24	0	1	·	·
O=C1C=CC2(C=C1)O[C@H](Cc1ccccc1)[C@@H](Cc1ccccc1)O2	3	100*	2	·	100*	68
Cc1ccc(NC(=O)c2nc[nH]c2C(=O)NCC(=O)OC(C)(C)C)cc1	-3	-4	1	2	·	·
CCCC[C@@H](CC)COC(=O)C(C#N)=C(c1ccccc1)c1ccccc1	-5	·	·	·	·	·
COC(=O)C1CN(Cc2cn(Cc3ccc(F)cc3)nn2)CCS(=O)(=O)N1Cc1ccc(C)cc1 (stereo not given)	-4	·	·	·	·	·
OCCCNc1cc(-c2ccnc(Nc3cccc(Cl)c3)n2)ccn1	-6	99*	-2	0	100*	95*
O=C(CCCc1ccccc1)c1ccc2c(c1)OCCO2	8	64	0	2	21	12
CSc1ccc(Cl)c(C(=O)Nc2ccc(Cl)cn2)c1	7	-20	-1	3	·	·
O=C1C(=O)N(c2nccs2)C(c2ccccc2F)/C1=C(\O)c1ccc2c(c1)OCCO2 (stereo not given)	-6	93*	8	12	92*	64
CCC1(C)Cc2ccccc2-c2nc(SCC(N)=O)[nH]c(=O)c21 (stereo not given)	0	0	-1	-2	·	·
COc1ccc(CN2C[C@]3(C=C(C)Cn4c(=O)n(-c5ccccc5)c(=O)n43)N(C(=O)OCc3ccccc3)C2=NC(=O)c2ccccc2)c(OC)c1	2	·	·	·	·	·
Cc1cc(=O)[nH]c(SCC(=O)Nc2ccc(Br)cc2)c1C#N	2	78*	1	-3	98*	90*
COc1ccccc1N1CCN(S(=O)(=O)c2ccc3c(c2)CCC(=O)N3)CC1	1	·	·	·	·	·
Cc1ccc(OCc2cc(C(=O)N(C)Cc3cnn(-c4ccccc4C)c3)no2)cn1	-4	80*	0	1	56	49
O=c1/c(=C/c2ccc(O)cc2)sc2n1CCCN=2	-6	-39	-3	-2	·	·
COC(=O)[C@]12C[C@H](CC(=O)NCCCN3CCCC3=O)C(=O)N(Cc3ccc(Cl)cc3Cl)C1=C[C@H](C(C)(C)C)O[C@@H]2C	4	·	·	·	·	·
CCCC/C=C1/[C@@H](c2ccc(Cl)cc2)N(Cc2ccc3c(c2)OCO3)C2=N[C@@H](c3ccccc3)CC(=O)N21	7	·	·	·	·	·
Cc1ccccc1Cn1nnc(C(=O)Nc2cccc(C)c2C)c1N	5	66	0	4	87*	36
SMILES	Rev-erbA mod	NR2E3 ag-1	PG9 Ab binder	NR2E3 ag-2	NR2E3 ag conf	GAL4-VP16 luc
Cc1cc(C)c(C)c(S(=O)(=O)NCc2ccncc2)c1C	-2	69	-2	4	46	34
Cc1ccc(-n2c(SCC(=O)Nc3cccc4ccccc34)nnc2-c2ccccc2)cc1	2	·	·	·	·	·
COc1cc2c(O)c3c(c(-c4ccc5c(c4)OCO5)c2cc1OC)C(=O)OC3	-3	82*	-2	2	99*	43
CCc1c(C(=O)Nc2ccc(OC)cc2)[nH]c(C)c1C(C)=O	-4	-20	1	1	·	·
Cc1nc2sccn2c1-c1csc(NCc2ccccc2)n1	-1	62	-2	1	86*	71*
CCOC(=O)[C@@]12CN(C(=O)OC(C)(C)C)CC=C1N(Cc1ccc(OC)cc1)C(=O)[C@H]2CC(=O)N1CCCCC1	1	·	·	·	·	·
COc1cc(/C=N/NC(=O)C(N)=O)ccc1OCC(=O)N1C(C)CCCC1C (stereo not given)	2	10	0	5	·	·
CC1(c2ccc3ccccc3c2)NC(=O)N(CC(=O)N2CCN(Cc3ccccc3)CC2)C1=O (stereo not given)	·	64	·	2	70*	57
COC(=O)C1CN(Cc2cn(Cc3ccc(OC)cc3)nn2)CCS(=O)(=O)N1Cc1ccc(Cl)cc1 (stereo not given)	-4	·	·	·	·	·
FC(F)(F)c1cccc(Cc2noc(CN3CCC(c4ccncc4)CC3)n2)c1	-3	49	0	1	78*	70
COc1ccc(C(=O)CSc2nnc(-c3ccc(S(=O)(=O)N4CCOCC4)cc3)o2)cc1	14	0	3	0	·	·
O=C(Nc1cc(S(=O)(=O)N2CCCCC2)ccc1Cl)c1ccccc1NS(=O)(=O)c1ccc(F)cc1	-1	96*	-2	0	99*	85*
CCCCN1CCN(C(=O)C2CCCN(C(=O)c3ccc4c(c3)NC(=O)CS4)C2)CC1 (stereo not given)	5	·	·	·	·	·
COc1cccc2c(NCc3ccccc3)nc(-n3c(N)nc4ccccc43)nc12	-1	·	·	·	·	·
CCOCC(=O)Nc1nc2ccc(S(C)(=O)=O)cc2s1	-5	-10	1	0	·	·
O=C(NC1CCCCN(Cc2cccc(Cl)c2)C1=O)c1ccc(COc2ccccc2)cc1 (stereo not given)	7	·	·	·	·	·
Cc1c(C(=O)Nc2ccc3c(c2)OCCO3)sc2nc(-c3ccccc3)cn12	-6	66	0	2	69	57
COc1ccc(CCNc2ncnc3c2oc2ccccc23)cc1OC	·	90*	3	1	97*	86*
O=S(=O)(c1ccc2c(c1)OCCO2)N1CCC(n2nnc3cc(C(F)(F)F)ccc32)CC1	3	52	-1	4	42	18
Cc1ccc(CNc2ncnc3cc(Cl)ccc23)cc1	1	87*	0	-3	90*	71*
Cc1ccc(OCc2cc(C(=O)NC(C)Cc3cccnc3)no2)cc1C (stereo not given)	-3	-67	-4	-4	·	·
COc1cc(C(O)c2nc(-c3ccc(N(C)C)cc3)cs2)ccc1F (stereo not given)	·	50	·	·	33	42
Clc1ccccc1Sc1cnc2ccccc2n1	11	0	5	12	·	·
CC(C)(C)OC(=O)N1CCC(c2c(C(=O)NC3CC3)cnn2-c2ccc(Cl)cc2)CC1	-4	-24	-1	0	·	·
CCCCCCCCCn1c2c(c(=N)c3c1CCC3)CCC2	·	101*	·	1	99*	92*

Compound activity deposited in PubChem by several laboratories.
